Reference: ChEMBL document CHEMBL2176978, “Fragment-based discovery of bromodomain inhibitors part 2: optimization of phenylisoxazole sulfonamides” (J Med Chem, 2012)

Tests used:
[1] = target: T1, Bromodomain-containing protein 4 (Homo sapiens, UniProt O60885); assay: Inhibition of His6FLAG-tagged BRD4-BD12 expressed in Escherichia coli assessed as change in melting temperature at 100 uM by thermal shift assay
Method in brief: (§1)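 Thermal melt: protein heated with or without 100 μM compound, at least duplicate; Sypro orange at 1:1000 in PBS with 10% glycerol; ramp 1 °C/min, fluorescence read every 0.5 °C; ΔTm reported.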

[2] = target: T2, Bromodomain-containing protein 2 (Homo sapiens, UniProt P25440); assay: Inhibition of His6FLAG-tagged BRD2-BD1 expressed in Escherichia coli assessed as change in melting temperature at 100 uM by thermal shift assay; method in brief: as §1
Target sequence in this assay (P25440 whole entry, looked up, the tested form may be a part): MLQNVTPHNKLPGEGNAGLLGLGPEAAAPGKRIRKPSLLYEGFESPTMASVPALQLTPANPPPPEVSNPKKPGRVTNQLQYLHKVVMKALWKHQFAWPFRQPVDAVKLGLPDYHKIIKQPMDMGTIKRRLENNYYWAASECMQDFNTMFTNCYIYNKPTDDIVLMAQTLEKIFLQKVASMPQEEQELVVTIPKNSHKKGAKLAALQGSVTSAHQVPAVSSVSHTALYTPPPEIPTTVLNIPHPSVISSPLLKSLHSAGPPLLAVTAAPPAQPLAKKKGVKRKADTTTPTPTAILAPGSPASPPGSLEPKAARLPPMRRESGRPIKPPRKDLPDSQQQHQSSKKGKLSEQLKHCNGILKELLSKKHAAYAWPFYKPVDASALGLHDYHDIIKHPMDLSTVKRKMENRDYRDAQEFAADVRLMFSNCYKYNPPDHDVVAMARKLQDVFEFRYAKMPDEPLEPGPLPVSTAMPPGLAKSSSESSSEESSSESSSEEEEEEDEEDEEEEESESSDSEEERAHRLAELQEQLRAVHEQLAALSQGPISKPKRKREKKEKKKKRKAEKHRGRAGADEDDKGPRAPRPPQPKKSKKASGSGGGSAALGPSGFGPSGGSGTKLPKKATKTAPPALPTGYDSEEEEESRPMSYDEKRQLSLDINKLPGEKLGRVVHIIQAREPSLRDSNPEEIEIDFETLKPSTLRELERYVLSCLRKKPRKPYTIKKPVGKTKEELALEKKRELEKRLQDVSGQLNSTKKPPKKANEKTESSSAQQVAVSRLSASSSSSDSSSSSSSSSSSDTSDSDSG

[3] = target: Bromodomain adjacent to zinc finger domain protein 2B (Homo sapiens) (UniProt Q9UIF8); assay: Inhibition of His6FLAG-tagged BAZ2B expressed in Escherichia coli assessed as change in melting temperature at 100 uM by thermal shift assay; method in brief: as §1
Blood = assay: Antiinflammatory activity in human whole blood assessed as inhibition of LPS-induced TNFalpha production after 18 to 24 hrs by ELISA; format: functional, tissue-based
PBMC [4] = assay: Antiinflammatory activity in human PBMC assessed as inhibition of LPS-induced TNFalpha production after 18 to 24 hrs by ELISA; format: functional, cell-based
PBMC [5] = assay: Antiinflammatory activity in human PBMC assessed as inhibition of LPS-induced IL6 production after 18 to 24 hrs by ELISA; format: functional, cell-based
[6] = target: PH-interacting protein (Homo sapiens) (UniProt Q8WWQ0); assay: Inhibition of His6FLAG-tagged PHIP-BD2 expressed in Escherichia coli assessed as change in melting temperature at 100 uM by thermal shift assay; method in brief: as §1
[7] = target: T1, Bromodomain-containing protein 4; assay: Inhibition of His6FLAG-tagged BRD4-BD1 expressed in Escherichia coli assessed as change in melting temperature at 100 uM by thermal shift assay; method in brief: as §1
[8] = target: T3, Bromodomain-containing protein 1 (Homo sapiens) (UniProt O95696); assay: Inhibition of His6FLAG-tagged BRD1 expressed in Escherichia coli assessed as change in melting temperature at 100 uM by thermal shift assay; method in brief: as §1
T3 sequence (whole entry): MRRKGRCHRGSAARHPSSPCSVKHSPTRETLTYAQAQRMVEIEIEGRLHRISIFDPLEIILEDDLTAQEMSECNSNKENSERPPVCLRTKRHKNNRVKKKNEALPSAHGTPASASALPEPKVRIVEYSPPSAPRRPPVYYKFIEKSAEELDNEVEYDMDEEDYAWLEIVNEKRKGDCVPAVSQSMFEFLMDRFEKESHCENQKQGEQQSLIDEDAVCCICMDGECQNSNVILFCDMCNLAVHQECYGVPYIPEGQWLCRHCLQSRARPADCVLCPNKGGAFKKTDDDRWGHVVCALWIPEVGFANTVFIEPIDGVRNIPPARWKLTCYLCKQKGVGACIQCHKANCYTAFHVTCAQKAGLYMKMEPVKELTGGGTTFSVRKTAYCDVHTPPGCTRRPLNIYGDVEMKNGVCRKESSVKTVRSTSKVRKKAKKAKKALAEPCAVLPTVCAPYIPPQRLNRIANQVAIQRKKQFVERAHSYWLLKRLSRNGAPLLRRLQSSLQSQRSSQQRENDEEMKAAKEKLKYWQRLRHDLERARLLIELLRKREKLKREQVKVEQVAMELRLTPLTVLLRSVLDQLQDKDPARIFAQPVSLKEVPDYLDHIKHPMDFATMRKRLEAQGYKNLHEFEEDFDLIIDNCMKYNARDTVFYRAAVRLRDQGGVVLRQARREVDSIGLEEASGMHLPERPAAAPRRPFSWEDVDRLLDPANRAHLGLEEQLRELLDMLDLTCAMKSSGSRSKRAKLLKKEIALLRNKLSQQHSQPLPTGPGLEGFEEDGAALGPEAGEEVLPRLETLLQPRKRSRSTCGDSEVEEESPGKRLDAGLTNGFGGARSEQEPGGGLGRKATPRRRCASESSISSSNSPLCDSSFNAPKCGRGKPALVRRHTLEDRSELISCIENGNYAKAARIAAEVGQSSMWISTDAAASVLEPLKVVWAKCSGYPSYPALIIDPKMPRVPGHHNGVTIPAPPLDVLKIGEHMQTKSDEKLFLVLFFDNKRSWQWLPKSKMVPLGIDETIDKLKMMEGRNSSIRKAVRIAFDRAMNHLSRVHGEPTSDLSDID

[9] = target: T1, Bromodomain-containing protein 4; assay: Inhibition of His6-tagged BRD4-BD12 expressed in Escherichia coli assessed as inhibition of binding to SGRG-K(Ac)-GG-K(Ac)-GLG-K(Ac)-GGA-K(Ac)-RHGSGSK-biotin after 1 hr by TR-FRET assay
[10] = target: T2, Bromodomain-containing protein 2; assay: Binding affinity to His6-tagged BRD2 expressed in Escherichia coli by surface plasmon resonance assay
Method in brief: (§2)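 SPR with tandem bromodomain (BRD2-BD12 or BRD4-BD12) amine-coupled to CM5 chip after EDC/NHS activation; protein 0.1−2 mg/mL in NaAc pH 4.5−5.5, >5 kRU immobilized, ethanolamine-blocked. Running buffer 50 mM HEPES pH 7.5, 150 mM NaCl.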

[11] = target: Bromodomain-containing protein 3 (Homo sapiens, UniProt Q15059); assay: Inhibition of His6-tagged BRD3 expressed in Escherichia coli assessed as inhibition of binding to SGRG-K(Ac)-GG-K(Ac)-GLG-K(Ac)-GGA-K(Ac)-RHGSGSK-biotin after 1 hr by TR-FRET assay
[12] = target: T1, Bromodomain-containing protein 4; assay: Binding affinity to His6-tagged BRD4 expressed in Escherichia coli by surface plasmon resonance assay; method in brief: as §2
[13] = target: T2, Bromodomain-containing protein 2; assay: Inhibition of His6-tagged BRD2 expressed in Escherichia coli assessed as inhibition of binding to SGRG-K(Ac)-GG-K(Ac)-GLG-K(Ac)-GGA-K(Ac)-RHGSGSK-biotin after 1 hr by TR-FRET assay
Method in brief: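 TR-FRET competition using tandem bromodomain construct; displacement of a tetra-acetylated biotinylated peptide measured, IC50 reported.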
Target sequence in this assay (P25440 whole entry, the tested form may be a part): as the sequence (P25440 whole entry, looked up, the tested form may be a part) above

Bromodomain adjacent to zinc finger domain protein 2B (Homo sapiens), sequence (Q9UIF8 whole entry, the tested form may be a part): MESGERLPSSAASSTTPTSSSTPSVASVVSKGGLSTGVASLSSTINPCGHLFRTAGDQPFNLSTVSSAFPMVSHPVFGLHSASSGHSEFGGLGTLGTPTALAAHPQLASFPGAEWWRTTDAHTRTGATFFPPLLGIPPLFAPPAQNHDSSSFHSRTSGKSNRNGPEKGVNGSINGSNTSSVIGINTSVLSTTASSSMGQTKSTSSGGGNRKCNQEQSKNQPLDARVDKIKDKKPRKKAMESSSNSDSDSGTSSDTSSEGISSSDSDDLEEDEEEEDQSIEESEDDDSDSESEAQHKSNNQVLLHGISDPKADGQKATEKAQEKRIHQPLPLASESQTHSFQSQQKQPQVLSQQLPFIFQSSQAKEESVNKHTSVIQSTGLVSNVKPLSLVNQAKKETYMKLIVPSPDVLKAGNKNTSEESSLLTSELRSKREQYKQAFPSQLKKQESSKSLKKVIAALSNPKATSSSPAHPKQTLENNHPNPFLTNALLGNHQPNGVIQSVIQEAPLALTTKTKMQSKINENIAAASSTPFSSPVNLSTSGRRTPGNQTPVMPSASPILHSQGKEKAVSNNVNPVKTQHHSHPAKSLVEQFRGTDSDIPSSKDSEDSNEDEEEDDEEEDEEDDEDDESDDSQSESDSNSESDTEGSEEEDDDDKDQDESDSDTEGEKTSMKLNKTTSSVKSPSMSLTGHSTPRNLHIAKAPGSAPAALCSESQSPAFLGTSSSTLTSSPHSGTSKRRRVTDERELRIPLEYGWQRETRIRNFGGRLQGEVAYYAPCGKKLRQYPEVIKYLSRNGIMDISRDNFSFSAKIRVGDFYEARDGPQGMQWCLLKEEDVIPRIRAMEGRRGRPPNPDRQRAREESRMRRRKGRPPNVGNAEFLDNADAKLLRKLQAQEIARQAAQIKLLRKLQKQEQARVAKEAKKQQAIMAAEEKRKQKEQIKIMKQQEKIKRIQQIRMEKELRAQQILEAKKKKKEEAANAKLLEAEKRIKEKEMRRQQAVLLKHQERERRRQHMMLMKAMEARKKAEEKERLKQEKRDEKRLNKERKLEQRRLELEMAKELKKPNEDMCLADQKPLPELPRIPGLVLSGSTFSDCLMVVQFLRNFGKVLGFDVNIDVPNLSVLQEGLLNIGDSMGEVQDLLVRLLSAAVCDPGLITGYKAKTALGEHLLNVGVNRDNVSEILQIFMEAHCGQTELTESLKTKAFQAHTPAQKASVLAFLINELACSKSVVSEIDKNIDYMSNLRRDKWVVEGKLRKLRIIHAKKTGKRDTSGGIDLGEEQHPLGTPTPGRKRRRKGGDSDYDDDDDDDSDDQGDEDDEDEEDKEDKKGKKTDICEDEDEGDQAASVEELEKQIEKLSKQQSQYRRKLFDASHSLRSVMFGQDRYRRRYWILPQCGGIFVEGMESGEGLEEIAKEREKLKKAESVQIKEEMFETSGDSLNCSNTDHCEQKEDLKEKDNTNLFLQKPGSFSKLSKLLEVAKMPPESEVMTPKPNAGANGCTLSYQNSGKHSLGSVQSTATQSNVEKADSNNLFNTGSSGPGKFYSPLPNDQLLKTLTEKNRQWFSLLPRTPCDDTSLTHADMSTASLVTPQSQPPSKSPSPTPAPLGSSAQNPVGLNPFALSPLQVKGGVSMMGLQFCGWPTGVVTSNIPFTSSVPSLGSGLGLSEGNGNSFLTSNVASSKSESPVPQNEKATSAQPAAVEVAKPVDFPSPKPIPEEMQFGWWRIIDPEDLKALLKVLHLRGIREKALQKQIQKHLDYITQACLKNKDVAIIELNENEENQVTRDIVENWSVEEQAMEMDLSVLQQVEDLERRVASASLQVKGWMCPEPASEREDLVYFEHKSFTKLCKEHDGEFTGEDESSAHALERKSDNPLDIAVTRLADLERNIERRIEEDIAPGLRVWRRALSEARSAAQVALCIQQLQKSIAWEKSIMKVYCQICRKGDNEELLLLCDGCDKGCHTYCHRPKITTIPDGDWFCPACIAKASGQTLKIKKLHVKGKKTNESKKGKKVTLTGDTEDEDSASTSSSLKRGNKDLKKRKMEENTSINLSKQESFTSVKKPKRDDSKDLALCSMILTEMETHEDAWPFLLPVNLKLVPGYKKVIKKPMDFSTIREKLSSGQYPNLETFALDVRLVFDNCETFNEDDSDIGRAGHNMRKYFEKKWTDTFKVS
Bromodomain-containing protein 3, sequence (Q15059 whole entry): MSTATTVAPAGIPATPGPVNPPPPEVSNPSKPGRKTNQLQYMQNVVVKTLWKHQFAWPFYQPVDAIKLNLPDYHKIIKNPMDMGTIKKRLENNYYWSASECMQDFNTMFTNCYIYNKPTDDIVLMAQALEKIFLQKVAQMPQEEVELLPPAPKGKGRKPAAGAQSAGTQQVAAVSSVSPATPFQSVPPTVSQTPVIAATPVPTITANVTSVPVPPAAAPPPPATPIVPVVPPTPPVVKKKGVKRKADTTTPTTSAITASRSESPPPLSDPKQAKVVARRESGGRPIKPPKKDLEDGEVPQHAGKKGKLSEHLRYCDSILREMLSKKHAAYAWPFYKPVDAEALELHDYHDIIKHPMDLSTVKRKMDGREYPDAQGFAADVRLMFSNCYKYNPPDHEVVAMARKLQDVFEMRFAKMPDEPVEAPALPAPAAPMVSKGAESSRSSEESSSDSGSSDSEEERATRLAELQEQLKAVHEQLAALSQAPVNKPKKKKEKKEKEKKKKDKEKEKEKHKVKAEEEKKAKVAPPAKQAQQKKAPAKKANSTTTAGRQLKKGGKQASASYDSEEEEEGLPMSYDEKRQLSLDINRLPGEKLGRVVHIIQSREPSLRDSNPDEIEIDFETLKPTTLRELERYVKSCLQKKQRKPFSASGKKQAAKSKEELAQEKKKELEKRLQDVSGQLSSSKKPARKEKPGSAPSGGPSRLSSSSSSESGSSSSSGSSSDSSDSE

| Compound | ΔTm [1] | ΔTm [2] | ΔTm [3] | IC50 (Blood) | IC50 (PBMC [4]; read-out: IC50) | IC50 (PBMC [4]; read-out: pIC50 (converted)) | IC50 (PBMC [5]) | ΔTm [6] | ΔTm [7] | ΔTm [8] | IC50 [9] | Kd [10] | RUmax [10] | IC50 [11] | Kd [12] | RUmax [12] | IC50 [13] |
| --- | --- | --- | --- | --- | --- | --- | --- | --- | --- | --- | --- | --- | --- | --- | --- | --- | --- |
| Cc1ccc(-c2c(C)noc2C)cc1S(=O)(=O)NC1CCCC1 | 5 °C | 1 °C | < 1 °C | 5 µM | 0.2 µM | 0.126 µM | 3.1 µM | < 1 °C | 2 °C | < 1 °C |  |  |  |  |  |  |  |
| Cc1noc(C)c1-c1ccc(OCCCN2CCOCC2)c(S(=O)(=O)NC2CCCC2)c1 | 5 °C | 1 °C | < 1 °C |  |  |  |  | < 1 °C | 2 °C | < 1 °C | 2.6 µM | 3.14 µM | 34% | 1.1 µM | 2.75 µM | 25% | 1.5 µM |
